From ChEMBL document CHEMBL4665666, “Discovery and characterization of trypanocidal cysteine protease inhibitors from the 'malaria box'” (Eur J Med Chem, 2019)
The source made the active and inactive calls. No cut-off for these calls is given here.

Columns and labels:
[1] = test system: Trypanosoma brucei brucei; test: Trypanocidal activity against Trypanosoma brucei brucei Squib 427 assessed as reduction in parasite viability; format: functional, organism-based
[2] = target: Rhodesain (Trypanosoma brucei rhodesiense) (UniProt Q95PM0); test: Inhibition of recombinant Trypanosoma brucei rhodesain expressed in Pichia pastoris at 5 uM using Z-FR-AMC as substrate preincubated for 10 mins followed by substrate addition and measured at 12 sec interval for 5 mins by fluorimetric analysis relative to control; details: time 15.0 min
Rhodesain (Trypanosoma brucei rhodesiense), sequence (Q95PM0 1-450): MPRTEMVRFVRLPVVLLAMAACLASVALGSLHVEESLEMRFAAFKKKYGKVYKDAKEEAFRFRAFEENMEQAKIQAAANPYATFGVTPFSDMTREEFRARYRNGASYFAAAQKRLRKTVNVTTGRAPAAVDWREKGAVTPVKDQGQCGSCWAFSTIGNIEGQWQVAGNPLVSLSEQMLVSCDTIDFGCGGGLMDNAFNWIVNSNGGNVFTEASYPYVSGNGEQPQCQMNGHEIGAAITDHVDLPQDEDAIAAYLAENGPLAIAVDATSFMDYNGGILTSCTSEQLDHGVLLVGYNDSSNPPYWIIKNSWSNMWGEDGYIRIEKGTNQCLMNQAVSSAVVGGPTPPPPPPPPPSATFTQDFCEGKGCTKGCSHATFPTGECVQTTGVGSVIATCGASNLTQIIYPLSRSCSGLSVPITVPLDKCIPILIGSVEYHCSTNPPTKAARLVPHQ
Procedure, shortened: (§1)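 Recombinant rhodesain or cruzain (1 nM) in 0.1 M sodium acetate pH 5.5, 0.01% Triton X-100, 1 mM β-mercaptoethanol. Compound at a single concentration, either without or after 10 min enzyme pre-incubation. Inhibition is relative to DMSO, with E-64 as positive control. Done in duplicate (primary screen) or triplicate.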

Trypanosoma cruzi [3] = test: Trypanocidal activity against Trypanosoma cruzi Tulahuen C4 assessed as reduction in parasite viability; format: functional, organism-based
[4] = target: Cruzipain (Trypanosoma cruzi) (UniProt P25779); test: Inhibition of recombinant Trypanosoma cruzi cruzain at 10 uM using Z-FR-AMC as substrate and measured at 12 sec interval for 5 mins without preincubation by fluorimetric analysis relative to control
Cruzipain (Trypanosoma cruzi), sequence (P25779 123-467 limits assumed): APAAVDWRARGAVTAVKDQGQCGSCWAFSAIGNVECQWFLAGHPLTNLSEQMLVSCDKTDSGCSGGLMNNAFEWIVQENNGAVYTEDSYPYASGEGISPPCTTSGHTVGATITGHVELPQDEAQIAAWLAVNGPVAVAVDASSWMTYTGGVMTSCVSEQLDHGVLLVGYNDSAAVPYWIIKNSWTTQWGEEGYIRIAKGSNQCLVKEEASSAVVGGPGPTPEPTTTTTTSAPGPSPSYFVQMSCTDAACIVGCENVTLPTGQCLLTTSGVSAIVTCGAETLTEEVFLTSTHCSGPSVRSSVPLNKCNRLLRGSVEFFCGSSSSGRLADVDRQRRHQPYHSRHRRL
Procedure, shortened: as §1, with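 “pre-incubation. Z-FR-AMC 2.5 µM, read at 340/440 nm every 12 s for 5 min.” for “pre-incubation.”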

[5] = target: Cruzipain (Trypanosoma cruzi) (UniProt P25779); test: Inhibition of recombinant Trypanosoma cruzi cruzain at 10 uM preincubated for 10 mins in presence of 0.01% Triton X-100 relative to control
Procedure, shortened: (§2)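 To test detergent sensitivity, cruzain was pre-incubated 10 min at room temperature with compound with no Triton X-100, 0.01% or 0.1% Triton X-100. Cleavage of Z-FR-AMC was then followed at pH 5.5 in acetate buffer. Percent inhibition was compared across detergent levels.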

[6] = target: Rhodesain (Trypanosoma brucei rhodesiense) (UniProt Q95PM0); test: Inhibition of recombinant Trypanosoma brucei rhodesain expressed in Pichia pastoris at 10 uM using Z-FR-AMC as substrate preincubated for 10 mins followed by substrate addition and measured at 12 sec interval for 5 mins by fluorimetric analysis relative to control; details: time 15.0 min
Procedure, shortened: as §1, with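 “pre-incubation. Z-FR-AMC 2.5 µM, read at 340/440 nm every 12 s for 5 min.” for “pre-incubation.”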

[7] = target: Cruzipain (Trypanosoma cruzi) (UniProt P25779); test: Inhibition of recombinant Trypanosoma cruzi cruzain at 5 uM using Z-FR-AMC as substrate and measured at 12 sec interval for 5 mins without preincubation by fluorimetric analysis relative to control; procedure, shortened: as §1
[8] = target: Rhodesain (Trypanosoma brucei rhodesiense) (UniProt Q95PM0); test: Inhibition of recombinant Trypanosoma brucei rhodesain expressed in Pichia pastoris at 5 uM using Z-FR-AMC as substrate and measured at 12 sec interval for 5 mins without preincubation by fluorimetric analysis relative to control; procedure, shortened: as §1
[9] = test system: Trypanosoma brucei rhodesiense; test: Trypanocidal activity against Trypanosoma brucei rhodesiense STI B900 assessed as reduction in parasite viability; format: functional, organism-based
[10] = target: Cruzipain (Trypanosoma cruzi) (UniProt P25779); test: Inhibition of recombinant Trypanosoma cruzi cruzain at 10 uM preincubated for 10 mins in presence of 0.1% Triton X-100 relative to control; procedure, shortened: as §2
[11] = target: Cruzipain (Trypanosoma cruzi) (UniProt P25779); test: Inhibition of recombinant Trypanosoma cruzi cruzain at 5 uM using Z-FR-AMC as substrate preincubated for 10 mins followed by substrate addition and measured at 12 sec interval for 5 mins by fluorimetric analysis relative to control; details: time 15.0 min; procedure, shortened: as §1
[12] = target: Cruzipain (Trypanosoma cruzi) (UniProt P25779); test: Inhibition of recombinant Trypanosoma cruzi cruzain at 10 uM preincubated with BSA for 5 mins followed by incubation with enzyme for 5 mins followed by substrate addition relative to control; details: time 10.0 min
Procedure, shortened: (§3)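 For BSA sensitivity, compound was held 5 min with BSA (2 mg/mL in 0.001% Triton X-100), then 5 min with 1 nM cruzain, before substrate was added and activity monitored. Parallel runs omitted BSA under otherwise identical conditions.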

[13] = target: Cruzipain (Trypanosoma cruzi) (UniProt P25779); test: Inhibition of recombinant Trypanosoma cruzi cruzain at 10 uM preincubated with enzyme for 5 mins followed by substrate addition in absence of BSA relative to control; procedure, shortened: as §3
[14] = target: Rhodesain (Trypanosoma brucei rhodesiense) (UniProt Q95PM0); test: Inhibition of recombinant Trypanosoma brucei rhodesain expressed in Pichia pastoris at 10 uM using Z-FR-AMC as substrate and measured at 12 sec interval for 5 mins without preincubation by fluorimetric analysis relative to control
Procedure, shortened: as §1, with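 “pre-incubation. Z-FR-AMC 2.5 µM, read at 340/440 nm every 12 s for 5 min.” for “pre-incubation.”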

[15] = target: Cruzipain (Trypanosoma cruzi) (UniProt P25779); test: Inhibition of recombinant Trypanosoma cruzi cruzain at 10 uM using Z-FR-AMC as substrate preincubated for 10 mins followed by substrate addition and measured at 12 sec interval for 5 mins by fluorimetric analysis relative to control; details: time 15.0 min
Procedure, shortened: as §1, with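 “pre-incubation. Z-FR-AMC 2.5 µM, read at 340/440 nm every 12 s for 5 min.” for “pre-incubation.”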

[16] = target: Cruzipain (Trypanosoma cruzi) (UniProt P25779); test: Inhibition of recombinant Trypanosoma cruzi cruzain at 10 uM preincubated for 10 mins in absence of Triton X-100 relative to control; procedure, shortened: as §2
Trypanosoma cruzi [17] = test: Trypanocidal activity against Trypanosoma cruzi Y strain trypomastigotes infected in C57BL/6 mouse peritoneal macrophage assessed as reduction in number of trypomastigotes release at 50 uM and measured after day 3 to day 11 post-infection by Neubauer chamber method; format: functional, organism-based; details: time 11.0 day
Procedure, shortened: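 Thioglycolate-elicited peritoneal macrophages from female C57BL/6 mice, 2 × 10^5/well, infected 2 h at 37°C with Y strain trypomastigotes at 5:1 (parasite:cell) and washed. They were then held with compound (3.125–50 µM) or IFN-γ 100 ng/mL. Trypomastigotes released into the supernatant were counted in a Neubauer chamber at several days after infection. Three independent experiments, each in triplicate.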

[18] = target: Cruzipain (Trypanosoma cruzi) (UniProt P25779); test: Inhibition of recombinant Trypanosoma cruzi cruzain at 100 uM using Z-FR-AMC as substrate and measured at 12 sec interval for 5 mins without preincubation by fluorimetric analysis relative to control
Procedure, shortened: as §1, with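 “pre-incubation. Z-FR-AMC 2.5 µM, read at 340/440 nm every 12 s for 5 min.” for “pre-incubation.”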

[19] = target: Cruzipain (Trypanosoma cruzi) (UniProt P25779); test: Inhibition of recombinant Trypanosoma cruzi cruzain at 100 uM preincubated for 10 mins in absence of Triton X-100 relative to control; procedure, shortened: as §2
Cruzipain = Cruzipain (Trypanosoma cruzi, UniProt P25779); test: Inhibition of recombinant Trypanosoma cruzi cruzain using Z-FR-AMC as substrate preincubated for 10 mins followed by substrate addition and measured at 12 sec interval for 5 mins by fluorimetric analysis
Cruzipain, sequence (P25779 whole entry): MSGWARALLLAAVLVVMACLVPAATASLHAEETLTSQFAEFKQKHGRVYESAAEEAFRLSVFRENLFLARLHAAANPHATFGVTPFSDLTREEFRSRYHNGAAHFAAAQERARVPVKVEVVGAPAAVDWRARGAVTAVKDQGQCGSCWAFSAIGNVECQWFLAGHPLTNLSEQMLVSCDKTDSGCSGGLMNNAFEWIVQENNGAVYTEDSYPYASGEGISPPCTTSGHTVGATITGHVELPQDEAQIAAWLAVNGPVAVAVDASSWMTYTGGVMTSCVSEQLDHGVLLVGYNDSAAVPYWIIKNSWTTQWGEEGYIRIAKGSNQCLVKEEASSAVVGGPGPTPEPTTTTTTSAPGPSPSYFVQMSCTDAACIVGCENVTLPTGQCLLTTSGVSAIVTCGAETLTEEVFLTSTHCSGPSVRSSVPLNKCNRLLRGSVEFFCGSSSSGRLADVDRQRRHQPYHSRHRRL
Procedure, shortened: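 Cruzain (recombinant, 1 nM) in 0.1 M sodium acetate pH 5.5 with 0.01% Triton X-100 and 1 mM β-mercaptoethanol; Z-FR-AMC 2.5 µM, read at 340/440 nm every 12 s for 5 min, with or without 10 min enzyme–compound pre-incubation. […] For mechanism and Ki, 0.3–20.0 µM substrate and five inhibitor levels were used, with Lineweaver-Burk plots.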

[20] = target: Cruzipain (Trypanosoma cruzi) (UniProt P25779); test: Inhibition of recombinant Trypanosoma cruzi cruzain at 100 uM preincubated for 10 mins in presence of 0.1% Triton X-100 relative to control; procedure, shortened: as §2
[21] = target: Cruzipain (Trypanosoma cruzi) (UniProt P25779); test: Inhibition of recombinant Trypanosoma cruzi cruzain at 100 uM using Z-FR-AMC as substrate preincubated for 10 mins followed by substrate addition and measured at 12 sec interval for 5 mins by fluorimetric analysis relative to control; details: time 15.0 min
Procedure, shortened: as §1, with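 “pre-incubation. Z-FR-AMC 2.5 µM, read at 340/440 nm every 12 s for 5 min.” for “pre-incubation.”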

[22] = target: Cruzipain (Trypanosoma cruzi) (UniProt P25779); test: Inhibition of recombinant Trypanosoma cruzi cruzain at 100 uM preincubated with BSA for 5 mins followed by incubation with enzyme for 5 mins followed by substrate addition relative to control; details: time 10.0 min; procedure, shortened: as §3
[23] = target: Cruzipain (Trypanosoma cruzi) (UniProt P25779); test: Inhibition of recombinant Trypanosoma cruzi cruzain at 100 uM preincubated with enzyme for 5 mins followed by substrate addition in absence of BSA relative to control; procedure, shortened: as §3
[24] = target: Rhodesain (Trypanosoma brucei rhodesiense) (UniProt Q95PM0); test: Inhibition of recombinant Trypanosoma brucei rhodesain expressed in Pichia pastoris at 100 uM using Z-FR-AMC as substrate and measured at 12 sec interval for 5 mins without preincubation by fluorimetric analysis relative to control
Procedure, shortened: (§4)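 Run with no pre-incubation or with 10 min enzyme-compound pre-incubation. Fluorescence read at 340/440 nm. Concentration was set by solubility under assay conditions. Inhibition is against DMSO, with E-64 as positive control; triplicate.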

[25] = target: Cruzipain (Trypanosoma cruzi) (UniProt P25779); test: Inhibition of recombinant Trypanosoma cruzi cruzain at 100 uM preincubated for 10 mins in presence of 0.01% Triton X-100 relative to control; procedure, shortened: as §2
[26] = target: Rhodesain (Trypanosoma brucei rhodesiense) (UniProt Q95PM0); test: Inhibition of recombinant Trypanosoma brucei rhodesain expressed in Pichia pastoris at 100 uM using Z-FR-AMC as substrate preincubated for 10 mins followed by substrate addition and measured at 12 sec interval for 5 mins by fluorimetric analysis relative to control; details: time 15.0 min; procedure, shortened: as §4
Rhodesain = Rhodesain (Trypanosoma brucei rhodesiense, UniProt Q95PM0); test: Inhibition of recombinant Trypanosoma brucei rhodesain expressed in Pichia pastoris using Z-FR-AMC as substrate preincubated for 10 mins followed by substrate addition and measured at 12 sec interval for 5 mins by fluorimetric analysis
Rhodesain, sequence (Q95PM0 whole entry): as the sequence (Q95PM0 1-450) above
Procedure, shortened: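 Rhodesain (1 nM) with Z-FR-AMC (2.5 µM) in 0.1 M sodium acetate pH 5.5, 0.01% Triton X-100, 1 mM β-mercaptoethanol, with or without 10 min enzyme-compound pre-incubation. Fluorescence read at 340/440 nm. IC50 by four-parameter nonlinear regression from at least six concentrations in triplicate, with at least two independent runs. Mean ± SEM reported.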

[27] = target: Cruzipain (Trypanosoma cruzi) (UniProt P25779); test: Inhibition of recombinant Trypanosoma cruzi cruzain at 20 uM using Z-FR-AMC as substrate and measured at 12 sec interval for 5 mins without preincubation by fluorimetric analysis relative to control
Procedure, shortened: as §1, with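 “pre-incubation. Z-FR-AMC 2.5 µM, read at 340/440 nm every 12 s for 5 min.” for “pre-incubation.”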

[28] = target: Cruzipain (Trypanosoma cruzi) (UniProt P25779); test: Inhibition of recombinant Trypanosoma cruzi cruzain at 20 uM using Z-FR-AMC as substrate preincubated for 10 mins followed by substrate addition and measured at 12 sec interval for 5 mins by fluorimetric analysis relative to control; details: time 15.0 min
Procedure, shortened: as §1, with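 “pre-incubation. Z-FR-AMC 2.5 µM, read at 340/440 nm every 12 s for 5 min.” for “pre-incubation.”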

[29] = target: Rhodesain (Trypanosoma brucei rhodesiense) (UniProt Q95PM0); test: Inhibition of recombinant Trypanosoma brucei rhodesain expressed in Pichia pastoris at 20 uM using Z-FR-AMC as substrate and measured at 12 sec interval for 5 mins without preincubation by fluorimetric analysis relative to control; procedure, shortened: as §4
[30] = target: Rhodesain (Trypanosoma brucei rhodesiense) (UniProt Q95PM0); test: Inhibition of recombinant Trypanosoma brucei rhodesain expressed in Pichia pastoris at 20 uM using Z-FR-AMC as substrate preincubated for 10 mins followed by substrate addition and measured at 12 sec interval for 5 mins by fluorimetric analysis relative to control; details: time 15.0 min; procedure, shortened: as §4

Structure (SMILES)	IC50 [1]	inhibition [2]	IC50 (Trypanosoma cruzi [3])	inhibition [4]	inhibition [6]	inhibition [7]	inhibition [8]	IC50 [9]	inhibition [11]	inhibition [14]	inhibition [15]	other results
c1ccc(-c2ccc(-c3nc4ccccc4[nH]3)cc2)cc1	32 µM	52.9%	32 µM	33%	52%	77%	42.2%	32 µM	87.1%	14%	38%	inhibition [5]: 38.4%; inhibition [10]: 7.3%; inhibition [12]: 29%; inhibition [13]: 41.3%; inhibition [16]: 100%
COCCNC(=O)c1ccc(OC2CCN(Cc3ccc(F)c(F)c3)CC2)c(Cl)c1	32 µM	83.8%	32 µM	18%	81%	42%	42.1%		74.5%	14%	66%	Activity (Trypanosoma cruzi [17]): Active; inhibition [18]: 29%; inhibition [19]: 98.3%; IC50 (Cruzipain): 5 µM; inhibition [20]: 78.6%; inhibition [21]: 78%; inhibition [22]: 64.7%; inhibition [23]: 79.9%; inhibition [24]: 63%; inhibition [25]: 68.2%; inhibition [26]: 75%; IC50 (Rhodesain): 9 µM
Cc1nc2ccccc2c(O)c1CC=C(Cl)Cl	32 µM	77.1%		4%	2%	61.5%	43.4%	32 µM	99.1%	5%	11%	inhibition [27]: 3%; inhibition [28]: 7%; inhibition [29]: 4%; inhibition [30]: 3%
